Source: ChEMBL document CHEMBL1124622, “Synthesis and antiviral activity of 3'-C-cyano-3'-deoxynucleosides” (J Med Chem, 1989)
Converted amounts (≈) assume the structure as drawn.

Key:
[1] = tested on: Moloney murine sarcoma virus; experiment: In vitro effective dose against Moloney murine sarcoma virus induced transformation of C3H embryo fibroblast cells.; assay type: functional; details: read-out: ED50 (the source's name)
How it was run: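 C3H mouse embryo cells are seeded at 20 000 cells/mL per well and grown 24 h. They are infected with 80 foci-forming units of Moloney MSV for 90 min, then given fresh medium with varying compound concentrations. Transformation is examined microscopically after 6-7 days. ED50 is the dose giving a 50% reduction in transformation.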

[2] = In vitro minimum cytotoxic concentration in C3H embryo fibroblast cells.; assay type: functional; details: Mus musculus
How it was run: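 Minimal cytotoxic concentration in C3H mouse embryo cells, run in the same 48-well setup as the MSV transformation assay: the concentration producing microscopically visible alteration of cell morphology.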

[3] = Minimum cytotoxic concentration in HeLa cell cultures; assay type: cell-based; details: human, HeLa cells
[4] = tested on: HeLa; experiment: Minimum inhibitory concentration against Vesicular stomatitis virus in HeLa cell cultures; assay type: functional; details: Homo sapiens
How it was run: (§1)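 Confluent HeLa, Vero or primary rabbit kidney cell cultures in microtiter trays are inoculated with 100 CCID50 of virus. After 1 h adsorption, residual virus is removed and cells are incubated with varying compound concentrations. Cytopathogenicity is recorded once it is complete in untreated virus-infected controls. MIC is the concentration inhibiting virus-induced cytopathogenicity.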

[5] = tested on: HeLa; experiment: Minimum inhibitory concentration against polio virus 1 in HeLa cell cultures; assay type: functional; details: Homo sapiens; how it was run: as §1
[6] = species: Homo sapiens; experiment: Cytotoxic dose against uninfected human MT-4 cell; assay type: functional; details: MT4, read-out: CD50 (the source's name)
How it was run: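 Cytotoxicity counterpart of the HIV assay: uninfected human MT-4 lymphocytes exposed to the compounds. CD50 is the dose that reduces viability of these uninfected cells by 50%.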

[7] = tested on: Human immunodeficiency virus 1; experiment: Effective dose against HIV-1 induced cytopathogenicity in human MT-4 cell.; assay type: functional; details: Human immunodeficiency virus 1, MT4; read-out: ED50 (the source's name)
How it was run: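 HIV (HTLV-III_B) is taken from the culture supernatant of a persistently infected HUT-78 line. Human MT-4 lymphocytes are infected and the assay scores inhibition of virus-induced cytopathogenicity. ED50 is the dose giving 50% protection of MT-4 cells against the viral cytopathic effect.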

[8] = Minimum cytotoxic concentration in primary rabbit kidney cell cultures; assay type: cell-based, Oryctolagus cuniculus; details: primary rabbit kidney cells
[9] = tested on: Coxsackievirus B4; experiment: Minimum inhibitory concentration against Coxsackie virus B4 in Vero cell cultures; assay type: functional; details: Enterovirus B; how it was run: as §1
[10] = tested on: Semliki Forest virus; experiment: Minimum inhibitory concentration against forest virus in Vero cell cultures; assay type: functional; how it was run: as §1
[11] = tested on: Sindbis virus; experiment: Minimum inhibitory concentration against Sindbis virus in Vero cell cultures; assay type: functional; how it was run: as §1
[12] = tested on: Human respirovirus 3; experiment: Minimum inhibitory concentration against parainfluenza 3 virus in Vero cell cultures; assay type: functional; how it was run: as §1
[13] = tested on: Mammalian orthoreovirus 1; experiment: Minimum inhibitory concentration against reovirus in Vero cell cultures; assay type: functional; how it was run: as §1
[14] = tested on: Vaccinia virus; experiment: Minimum inhibitory concentration against Vaccinia virus in primary rabbit kidney cell cultures; assay type: functional; details: Orthopoxvirus vaccinia; how it was run: as §1
[15] = tested on: Vesicular stomatitis virus; experiment: Minimum inhibitory concentration against Vesicular stomatitis virus in primary rabbit kidney cell cultures; assay type: functional; how it was run: as §1
[16] = tested on: HeLa; experiment: Minimum inhibitory concentration against Coxsackie virus B4 in HeLa cell cultures; assay type: functional; details: Homo sapiens; how it was run: as §1
[17] = Minimum cytotoxic concentration in Vero cell cultures; assay type: cell-based; details: chlorocebus sabaeus, Vero cells

SMILES | EC50 [1] [µg/mL] | MCC [2] [µg/mL] | MCC [3] [µg/mL] | MIC [4] [µg/mL] | MIC [5] [µg/mL] | CC50 [6] [µM] | EC50 [7] [µM] | MCC [8] [µg/mL] | MIC [9] [µg/mL] | MIC [10] [µg/mL] | MIC [11] [µg/mL] | MIC [12] [µg/mL] | MIC [13] [µg/mL] | MIC [14] [µg/mL] | MIC [15] [µg/mL] | MIC [16] [µg/mL] | MCC [17] [µg/mL]
CC(C)(C)[Si](C)(C)OC[C@H]1O[C@@H](n2cnc3c(N)ncnc32)[C@H](O[Si](C)(C)C(C)(C)C)[C@@H]1C#N | > 1.6 | 8 | 400 | 150 (≈ 297 µM) | > 200 | 5.1 | 2.1 | 10 | > 4 | > 4 | > 4 | > 4 | > 4 | > 4 | > 4 | > 200 | 10
CC(C)(C)[Si](C)(C)OC[C@H]1O[C@@H](n2ccc(=O)[nH]c2=O)[C@H](O[Si](C)(C)C(C)(C)C)[C@@H]1C#N | 5.6 (≈ 11.6 µM) | > 8 | > 40 | > 10 | > 10 | 6.6 | 3.2 | > 10 | > 4 | > 4 | > 4 | > 4 | > 4 | > 4 | > 4 | > 10 | > 10
Cc1cn([C@H]2C[C@H](C#N)[C@@H](CO)O2)c(=O)[nH]c1=O | > 16 | 80 | 200 | > 100 | > 100 | 30 | > 16 | 100 | > 10 | > 10 | > 10 | > 10 | > 10 | 20 (≈ 79.6 µM) | > 40 | > 100 | > 10
N#C[C@H]1[C@@H](O)[C@H](n2ccc(=O)[nH]c2=O)O[C@@H]1CO | > 200 | > 200 | > 200 | > 200 | > 200 | 147 | > 80 | > 200 | > 100 | > 100 | > 100 | > 100 | > 100 | > 200 | > 200 | > 200 | > 200
CC(C)(C)[Si](C)(C)OC[C@H]1O[C@@H](n2ccc(=O)[nH]c2=O)[C@H](O[Si](C)(C)C(C)(C)C)[C@H]1C#N | 2.2 (≈ 4.57 µM) | > 3.2 | 4 | > 1 | > 4 | 1.6 | > 6.04 | > 4 | > 1 | > 1 | > 1 | > 1 | > 1 | > 1 | > 1 | > 4 | 4
N#C[C@@H]1[C@@H](O)[C@H](n2cnc3c(N)ncnc32)O[C@@H]1CO | 6.6 (≈ 23.9 µM) | > 40 | 400 | 150 (≈ 543 µM) | > 200 | 2.9 | > 1.6 | 200 | 100 (≈ 362 µM) | 20 (≈ 72.4 µM) | 10 (≈ 36.2 µM) | 70 (≈ 253 µM) | > 100 | 4 (≈ 14.5 µM) | > 200 | > 200 | 200
Cc1cn([C@H]2C[C@@H](C#N)[C@@H](CO)O2)c(=O)[nH]c1=O | > 250 | > 250 | > 400 | > 400 | > 400 | > 250 | > 250 | > 400 | > 400 | > 400 | > 400 | > 200 | > 200 | > 400 | > 400 | > 400 | > 400
N#C[C@@H]1[C@@H](O)[C@H](n2ccc(=O)[nH]c2=O)O[C@@H]1CO | 260 (≈ 1030 µM) | 400 | > 400 | > 200 | > 200 | > 400 | > 400 | > 200 | > 200 | > 200 | > 200 | > 200 | > 200 | 4 (≈ 15.8 µM) | > 200 | > 200 | 400
